Experimental data: ChEMBL document CHEMBL1140877, “Synthesis and evaluation of Hsp90 inhibitors that contain the 1,4-naphthoquinone scaffold” (Bioorg Med Chem, 2009)

How the values were obtained:
[1] = test system: SK-BR-3; test: Antiproliferative activity against ERalpha negative/Her2 over expressing human SKBR3 cells after 72 hrs by MTS/PMS assay; format: functional, cell-based; details: SK-BR-3, 72 h
How it was run: (§1)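 MCF-7 and SKBr3 cells grown in 1:1 DMEM:Ham's F-12 with non-essential amino acids, 2 mM L-glutamine, penicillin/streptomycin, 10% FBS. Seeded 2000 cells/well, attached overnight, then exposed to varying concentrations in DMSO (1% final) for 72 hr at 37 °C, 5% CO2. Viable cells read by MTS/PMS; 1% DMSO wells set as 100% proliferation. Mean ± SEM, three experiments in triplicate.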

[2] = Inhibition of Hsp90-dependent renaturation of firefly luciferase in rabbit reticulocyte lysate at 25 ug/mL; design: species or system Oryctolagus cuniculus
[3] = biological target: T1, Heat shock protein HSP90 (Homo sapiens, UniProt P07900+P08238); test: Inhibition of Hsp90 in human SKBR3 cells assessed as down-regulation of Her2 protein by ELISA; format: cell-based; details: sk-br-3
How it was run: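 SKBr3 cells seeded 3000/well, attached overnight, dosed at varying concentrations for 24 hr. Cells washed with ice-cold PBS/1% Tween, fixed and permeabilised in -20 °C methanol (4 °C, 10 min), blocked in 5% BSA/PBST 1 hr, probed with rabbit anti-Her2 (1:500, 4 °C overnight), then HRP anti-rabbit IgG (1:1000, 2 hr rt); chemiluminescence read. Mean ± SEM, three experiments in triplicate.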

[4] = test system: MCF7; test: Antiproliferative activity against ERalpha positive human MCF7 cells after 72 hrs by MTS/PMS assay; format: functional, cell-based; details: MCF7, 72 h; how it was run: as §1
[5] = biological target: T1, Heat shock protein HSP90; test: Inhibition of Hsp90 in human MCF7 cells assessed as degradation of Her2 protein by Western blot analysis; format: cell-based
How it was run: (§2)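 MCF-7 cells seeded at 1×10^6 per dish, attached overnight, treated at varying concentrations for 24 h (37 °C, 5% CO2), then harvested and immunoblotted for client proteins (Her2, Raf-1, Akt) with actin as non-client reference; GA (500 nM) and DMSO as controls.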

[6] = biological target: T1, Heat shock protein HSP90; test: Inhibition of Hsp90 in human MCF7 cells assessed as degradation of Raf1 protein by Western blot analysis; format: cell-based; how it was run: as §2
[7] = biological target: T1, Heat shock protein HSP90; test: Inhibition of Hsp90 in human MCF7 cells assessed as degradation of Akt protein by Western blot analysis; format: cell-based; how it was run: as §2

Row | Compound | IC50 [1] | IC50 [2] | IC50 [3] | IC50 [4] | Activity [5] | Activity [6] | Activity [7]
1 | O=C1c2ccccc2C(=O)c2c1nc1ccccn21 | 870 nM | 20 nM | 1200 nM | 830 nM | – | – | –
2 | CC(=O)NC1=C(c2ccc(Oc3ccccc3)cc2)C(=O)c2ccccc2C1=O | 12100 nM | – | 24600 nM | 2500 nM | – | – | –
3 | COc1ccc(C2=C(NC(=O)c3ccccc3Cl)C(=O)c3ccccc3C2=O)cc1 | 5500 nM | – | 2000 nM | 2200 nM | Dose-dependent effect | Dose-dependent effect | Dose-dependent effect
4 | CC(=O)NC1=C(c2ccc(Cl)cc2)C(=O)c2ccccc2C1=O | 1800 nM | 200 nM | 5300 nM | 1400 nM | Dose-dependent effect | Dose-dependent effect | Dose-dependent effect
5 | COc1ccc(C2=C(NC(=O)c3ccccc3)C(=O)c3ccccc3C2=O)cc1 | 4000 nM | – | 2800 nM | 1400 nM | – | – | –
6 | COc1ccc(C2=C(NC(=O)c3ccccc3OC)C(=O)c3ccccc3C2=O)cc1 | 7900 nM | – | 5800 nM | 2100 nM | – | – | –
7 | COc1cccc(-c2cc(C(=O)NC3=C(Cl)C(=O)c4ccccc4C3=O)ccc2OC)c1 | – | 1600 nM | 1700 nM | 3000 nM | Dose-dependent effect | Dose-dependent effect | Dose-dependent effect
8 | CC(=O)NC1=C(c2ccccc2)C(=O)c2ccccc2C1=O | 1500 nM | – | 3200 nM | 1600 nM | – | – | –
9 | CC(=O)NC1=C(c2ccccc2Cl)C(=O)c2ccccc2C1=O | 3600 nM | – | 2300 nM | 3000 nM | – | – | –
10 | COc1ccc(C2=C(NC(=O)c3ccc(Cl)cc3)C(=O)c3ccccc3C2=O)cc1 | – | – | 3000 nM | 3300 nM | – | – | –
11 | CC(=O)NC1=C(c2ccc3oc4ccccc4c3c2)C(=O)c2ccccc2C1=O | 6800 nM | – | 13300 nM | 2400 nM | – | – | –
12 | COc1ccccc1C1=C(NC(C)=O)C(=O)c2ccccc2C1=O | 1700 nM | 1600 nM | 2500 nM | 2200 nM | – | – | –
13 | CC(=O)C1=C(c2ccccc2)C(=O)c2ccccc2C1=O | 820 nM | 250 nM | 3300 nM | 210 nM | – | – | –
14 | CC(=O)NC1=C(N2CCOCC2)C(=O)c2nonc2C1=O | 2900 nM | 380 nM | 1200 nM | 19000 nM | – | – | –
15 | O=C(NC1=C(c2ccc3oc4ccccc4c3c2)C(=O)c2ccccc2C1=O)c1ccccc1 | > 100000 nM | – | > 100000 nM | 6000 nM | – | – | –
16 | O=C(NC1=C(Cl)C(=O)c2ccccc2C1=O)c1ccccc1 | 2100 nM | – | 30100 nM | 1800 nM | – | – | –
17 | COc1ccc(C2=C(NC(C)=O)C(=O)c3ccccc3C2=O)cc1 | 2700 nM | – | 2200 nM | – | – | – | –

Row | Compound | IC50 [1] | IC50 [2] | IC50 [3] | IC50 [4] | Activity [5] | Activity [6] | Activity [7]
18 | COc1ccc(C2=C(NC(=O)c3ccc4ccccc4c3)C(=O)c3ccccc3C2=O)cc1 | > 100000 nM | – | > 100000 nM | 6800 nM | – | – | –
19 | COc1ccc(C2=C(NC(=O)C3CCCCC3)C(=O)c3ccccc3C2=O)cc1 | 4800 nM | 1400 nM | 2500 nM | 1900 nM | – | – | –
20 | O=C(NC1=C(c2ccccc2Cl)C(=O)c2ccccc2C1=O)c1ccccc1 | 4000 nM | – | 1800 nM | – | – | – | –
21 | COc1cccc(C2=C(NC(=O)c3ccccc3)C(=O)c3ccccc3C2=O)c1 | – | – | 2700 nM | 1400 nM | – | – | –
22 | COc1ccc(C2=C(NC(=O)c3cccc4ccccc34)C(=O)c3ccccc3C2=O)cc1 | 5800 nM | – | 9900 nM | 2200 nM | – | – | –
23 | COc1ccccc1C1=C(NC(=O)c2ccccc2)C(=O)c2ccccc2C1=O | 1900 nM | 39000 nM | 3000 nM | 2200 nM | – | – | –
24 | COc1cccc(C2=C(NC(C)=O)C(=O)c3ccccc3C2=O)c1 | 3900 nM | – | 4800 nM | 2700 nM | – | – | –
25 | COc1ccc(C2=C(NC(=O)c3cccc(Cl)c3)C(=O)c3ccccc3C2=O)cc1 | 9500 nM | – | 12900 nM | 3400 nM | – | – | –
26 | O=C(NC1=C(c2ccc(Cl)cc2)C(=O)c2ccccc2C1=O)c1ccccc1 | 8500 nM | 1400 nM | 1800 nM | 2600 nM | – | – | –
27 | O=C(NC1=C(c2cccc(Cl)c2)C(=O)c2ccccc2C1=O)c1ccccc1 | 12700 nM | – | 6300 nM | 4800 nM | – | – | –
28 | COc1ccc(C(=O)NC2=C(c3ccc(OC)cc3)C(=O)c3ccccc3C2=O)cc1 | 6400 nM | 24000 nM | 2400 nM | 1500 nM | – | – | –
29 | CC(=O)NC1=C(c2cccc(Cl)c2)C(=O)c2ccccc2C1=O | 2500 nM | – | 2000 nM | 1300 nM | – | – | –
30 | O=C(NC1=C(c2ccccc2)C(=O)c2ccccc2C1=O)c1ccccc1 | 6800 nM | – | 3800 nM | 2100 nM | – | – | –
31 | CC(=O)NC1=C(Cl)C(=O)c2ccccc2C1=O | 600 nM | 5000 nM | 6600 nM | 1700 nM | – | – | –
32 | COc1ccc(C2=C(NC(=O)c3cccc(OC)c3)C(=O)c3ccccc3C2=O)cc1 | 6400 nM | – | 44200 nM | 1800 nM | – | – | –
33 | COc1ccc(C2=C(NC(=O)c3ccc(OC)c(-c4cccc(OC)c4)c3)C(=O)c3ccccc3C2=O)cc1 | > 100000 nM | 86000 nM | > 100000 nM | > 100000 nM | – | – | –
34 | O=C(NC1=C(c2ccc(Oc3ccccc3)cc2)C(=O)c2ccccc2C1=O)c1ccccc1 | > 100000 nM | – | > 100000 nM | 23000 nM | – | – | –
